Laboratory results from ChEMBL document CHEMBL1133219, “Design and evaluation of dihydroisoquinolines as potent and orally bioavailable human cytomegalovirus inhibitors” (Bioorg Med Chem Lett, 2000).
≈ marks a conversion by molar mass, not a printed value.

What was measured:
[1] = system: Human betaherpesvirus 5; experiment: Antiviral activity determined against human cytomegalovirus (HCMV) in Hs 68 cell line by plaque reduction assay; assay type: functional, organism-based; conditions: Human betaherpesvirus 5, Hs68
[2] = system: Hs68; experiment: Cytotoxic activity in Hs 68 cell line by inhibition of cell proliferation; assay type: functional; conditions: Homo sapiens
[3] = system: Mus musculus; experiment: The area under concentration-time curve(AUC) was determined at 5 mg/kg of compound dose, administered intravenously in mice; assay type: ADME, organism-based; set-up: dose 5 mg/kg, route intravenous; conditions: in vivo, iv
Outline: (§1)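 Mice dosed po or iv, and plasma sampled over time. Non-compartmental analysis of mean plasma concentrations gave Cmax, AUC and t1/2. AUC taken by linear trapezoidal method from zero to last sample, extrapolated to infinity with terminal slope λz. t1/2 = 0.693/λz. Mean of triplicates (SD<8%).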

[4] = Pharmacokinetic studies were carried out in vivo after administration of compound at 5 mg/kg intravenously in mice; assay type: ADME, organism-based; set-up: dose 5 mg/kg, route intravenous; conditions: mouse, iv; outline: as §1
[5] = Pharmacokinetic studies were carried out in vivo after administration of compound at 50 mg/kg perorally in mice; assay type: ADME, organism-based; set-up: dose 50 mg/kg, route oral; conditions: mouse, po; outline: as §1
[6] = system: Mus musculus; experiment: The area under concentration-time curve(AUC) was determined at 50 mg/kg of compound dose, administered perorally in mice; assay type: ADME, organism-based; set-up: dose 50 mg/kg, route oral; conditions: in vivo, po; outline: as §1
[7] = (§2) Half life was evaluated at 50 mg/kg of compound dose, administered perorally in mice; assay type: ADME, organism-based; set-up: dose 50 mg/kg, route oral; conditions: mouse, in vivo, po
Outline: (§3)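 Mouse PK with plasma levels after oral dosing. Mean plasma data analysed non-compartmentally. Terminal slope (λz) obtained from the concentration-time curve, and t1/2 taken as 0.693/λz. Data are means of triplicates (SD<8%).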

[8] = system: Mus musculus; experiment: The area under concentration-time curve(AUC) was determined at 5 mg/kg of compound dose, administered perorally in mice; assay type: ADME, organism-based; set-up: dose 5 mg/kg, route oral; conditions: in vivo, po; outline: as §1
[9] = system: Mus musculus; experiment: Half life was evaluated at 5 mg/kg of compound dose, administered intravenously in mice; conditions: in vivo, iv
[10] = Pharmacokinetic studies were carried out in vivo after administration of compound at 50 mg/kg intravenously in mice; assay type: ADME, organism-based; set-up: dose 50 mg/kg, route intravenous; conditions: mouse, iv; outline: as §1
[11] = Half life was evaluated at 5 mg/kg of compound dose, administered perorally in mice; assay type: ADME, organism-based; set-up: dose 5 mg/kg, route oral; conditions: mouse, in vivo, po; outline: as §3
[12] = system: Mus musculus; experiment: The area under concentration-time curve(AUC) was determined at 50 mg/kg of compound dose, administered intravenously in mice; assay type: ADME, organism-based; set-up: dose 50 mg/kg, route intravenous; conditions: in vivo, iv; outline: as §1
[13] = Pharmacokinetic studies were carried out in vivo after administration of compound at 5 mg/kg perorally in mice; assay type: ADME, organism-based; set-up: dose 5 mg/kg, route oral; conditions: mouse, po; outline: as §1
[14] = system: Mus musculus; experiment: as §2; assay type: ADME, organism-based; set-up: dose 50 mg/kg, route oral; conditions: in vivo, po; outline: as §3
[15] = Percent oral bioavailability was determined after administration of compound at 5 mg/kg perorally in mice; assay type: ADME, organism-based; conditions: mouse, in vivo, read-out: BA
Outline: (§4)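 Mouse PK comparing oral and intravenous dosing. AUC estimated by linear trapezoid from time zero to last sample, extrapolated to infinity via terminal slope. Oral bioavailability calculated as AUCpo,0-∞/AUCiv,0-∞ at the corresponding dose. Mean of triplicate data (SD<8%).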

[16] = Percent oral bioavailability was determined after administration of compound at 50 mg/kg perorally in mice; assay type: ADME, organism-based; conditions: mouse, in vivo, read-out: BA; outline: as §4

Row | IC50 [1] | Compound | CC50 [2] | further results
1 | > 25 µg/mL | COc1ccccc1CNC(=O)c1ccc2c(Br)nccc2n1 | ~25 µg/mL (≈ 67.2 µM) | –
2 | > 10 µg/mL | COc1ccccc1CNC(=O)c1ccc2c(Cl)nccc2n1 | ~3.2 µg/mL (≈ 9.76 µM) | –
3 | 25 µg/mL (≈ 84.4 µM) | COc1ccccc1CNC(=O)C1CCc2cnccc2C1 (centres undefined) | 100 µg/mL (≈ 337 µM) | –
4 | ~10 µg/mL (≈ 32.1 µM) | COc1ccccc1CNC(=O)c1ccc2c(F)nccc2n1 | ~10 µg/mL (≈ 32.1 µM) | –
5 | 0.71 µg/mL (≈ 2.55 µM) | O=C(NCCc1ccccc1)C1=Cc2ccncc2CC1 | 25 µg/mL (≈ 89.8 µM) | –
6 | 10 µg/mL (≈ 32.4 µM) | COc1ccccc1CCNC(=O)C1=Cc2ccncc2CC1 | > 25 µg/mL | –
7 | > 25 µg/mL | COc1ccccc1CNC(=O)c1ccc2c[n+]([O-])ccc2n1 | 100 µg/mL (≈ 323 µM) | –
8 | 0.17 µg/mL (≈ 0.598 µM) | O=C(NCCc1cccs1)C1=Cc2ccncc2CC1 | 15 µg/mL (≈ 52.7 µM) | –
9 | > 25 µg/mL | COc1ccccc1CNC(=O)c1ccc2c(OC)nccc2n1 | > 50 µg/mL | –
10 | > 10 µg/mL | COc1ccccc1CNC(=O)c1ccc2c(C)nccc2n1 | > 25 µg/mL | –
11 | 0.68 µg/mL (≈ 2.11 µM) | CC(C)Oc1ccccc1CNC(=O)C1=Cc2ccncc2CC1 | 12.5 µg/mL (≈ 38.8 µM) | –
12 | 0.64 µg/mL (≈ 2.17 µM) | COc1ccccc1CNC(=O)C1=Cc2ccncc2CC1 | > 50 µg/mL | AUC [3]: 57 ug m-1 min-1; Cmax [4]: 6940 ng/mL; Cmax [5]: 12500 ng/mL; AUC [6]: 734 ug m-1 min-1; half-life [7]: 42.3 min
13 | 0.23 µg/mL (≈ 0.68 µM) | COc1ccc(OC)c(CCNC(=O)C2=Cc3ccncc3CC2)c1 | > 50 µg/mL | –
14 | 0.1 µg/mL (≈ 0.315 µM) | O=C(NCCc1c[nH]c2ccccc12)C1=Cc2ccncc2CC1 | 5 µg/mL (≈ 15.8 µM) | AUC [8]: 21 ug m-1 min-1; AUC [3]: 94 ug m-1 min-1; T1/2 [9]: 14.2 min; Cmax [10]: 57800 ng/mL; Cmax [4]: 5560 ng/mL; half-life [11]: 15.2 min; AUC [12]: 2914 ug m-1 min-1; Cmax [5]: 15100 ng/mL; Cmax [13]: 600 ng/mL; AUC [6]: 1762 ug m-1 min-1; T1/2 [14]: 43.9 min; half-life [7]: 72.5 min; bioavailability [15]: 22.5%; bioavailability [16]: 60.4%
15 | ~10 µg/mL (≈ 32.4 µM) | COc1ccccc1CNC(=O)c1ccc2c(N)nccc2n1 | ~12.5 µg/mL (≈ 40.5 µM) | –
